Data from ChEMBL document CHEMBL1137782, “Identification of peptide substrate and small molecule inhibitors of testis-specific serine/threonine kinase1 (TSSK1) by the developed assays” (J Med Chem, 2009).

T1: Testis-specific serine/threonine-protein kinase 1 (Homo sapiens) (UniProt Q9BXA7)
T1 sequence (whole entry): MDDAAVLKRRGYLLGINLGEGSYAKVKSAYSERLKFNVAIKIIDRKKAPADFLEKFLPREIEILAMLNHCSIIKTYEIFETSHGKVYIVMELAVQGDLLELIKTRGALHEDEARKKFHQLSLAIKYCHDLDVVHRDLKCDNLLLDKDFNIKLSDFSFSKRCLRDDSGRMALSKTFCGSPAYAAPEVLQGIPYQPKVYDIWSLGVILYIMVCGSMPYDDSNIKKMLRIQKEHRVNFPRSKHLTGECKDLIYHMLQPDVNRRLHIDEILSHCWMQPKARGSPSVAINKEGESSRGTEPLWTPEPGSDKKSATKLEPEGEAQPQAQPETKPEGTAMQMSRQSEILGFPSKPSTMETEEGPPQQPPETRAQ

T2: Testis-specific serine/threonine-protein kinase 1 (Homo sapiens, UniProt Q9BXA7)
T2 sequence (Q9BXA7 whole entry): T1 sequence (whole entry)

B1: Testis-specific serine/threonine-protein kinase 1 (Homo sapiens), Q9BXA7 (protein)
chain: T1 sequence (whole entry)

What was measured:
[1] = target: T1, Testis-specific serine/threonine-protein kinase 1 (Homo sapiens); test: Inhibition of TSSK1-catalyzed phosphorylation of AALVRQMSVAFFFK substrate at 20 uM by luminescent kinase assay
Method in brief: (§1)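 Luminescent Kinase-Glo read-out of ATP left after reaction. Buffer 40 mM Tris-HCl, 20 mM MgCl2, 0.1 mg/mL BSA, 2 mM DTT. Final 0.5 μg/well TSSK1, 10 μM Pep8 peptide, 1.5 μM ATP. Incubated 2 h at 37 °C, then an equal volume of Kinase-Glo added for 10 min at room temperature before luminescence (RLU) reading. Controls lacked peptide or lacked TSSK1; staurosporine 100 μM as positive control.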

[2] = target: T2, Testis-specific serine/threonine-protein kinase 1; test: Inhibition of TSSK1-catalyzed phosphorylation of AALVRQMSVAFFFK substrate by luminescent kinase assay; method in brief: as §1
[3] = target: T2, Testis-specific serine/threonine-protein kinase 1; test: Inhibition of TSSK1-catalyzed phosphorylation of AALVRQMSVAFFFK substrate by LC-MS based HTP assay in presence of Pep8-(O2)
Method in brief: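 TSSK1 reaction at final 75 ng/well enzyme, 10 μM Pep8, 25 μM ATP in Tris-HCl/MgCl2/BSA/DTT buffer, 90 min at 37 °C. Acetonitrile quench carried 7 μM sulfone internal standard Pep8-P(O2). After 15000g spin, C18 HPLC-MS analysis. Pep8-P concentration calculated from its peak area relative to the internal standard using a normalization factor, and IC50 derived from that.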

[4] = target: T2, Testis-specific serine/threonine-protein kinase 1; test: Inhibition of TSSK1-catalyzed phosphorylation of AALVRQMSVAFFFK substrate by LC-MS based HTP assay in absence of Pep8-(O2)
Method in brief: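 End-point LC-MS read-out of phosphorylated Pep8 (Pep8-P). Reaction in 40 mM Tris-HCl, 20 mM MgCl2, 0.1 mg/mL BSA, 2 mM DTT with final 75 ng/well TSSK1, 10 μM Pep8, 25 μM ATP, run 90 min at 37 °C. Quenched with acetonitrile, spun 15000g 10 min, then analysed by C18 HPLC-MS using formic acid/acetonitrile gradient. IC50 taken from Pep8-P peak area with no internal standard.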

[5] = substrate: Nc1ncnc2c1ncn2[C@@H]1O[C@H](COP(=O)(O)OP(=O)(O)OP(=O)(O)O)[C@@H](O)[C@H]1O; test: (§2) Activity at TSSK1 by Michaelis-Menten plot
Method in brief: (§3)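 Enzyme time courses quantified phosphorylated Pep8 by LC-MS. ATP was varied 3.13–200 μM with Pep8 at 30 μM, or Pep8 0–40 μM with ATP at 200 μM. Reactions were quenched with acetonitrile containing 7 μM sulfone internal standard. Initial velocities were taken in duplicate and fitted to Michaelis-Menten by nonlinear least squares.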

[6] = substrate: CSCC[C@H](NC(=O)[C@H](CCC(N)=O)NC(=O)[C@H](CCCNC(=N)N)NC(=O)[C@@H](NC(=O)[C@H](CC(C)C)NC(=O)[C@H](C)NC(=O)[C@H](C)N)C(C)C)C(=O)N[C@@H](CO)C(=O)N[C@H](C(=O)N[C@@H](C)C(=O)N[C@@H](Cc1ccccc1)C(=O)N[C@@H](Cc1ccccc1)C(=O)N[C@@H](Cc1ccccc1)C(=O)N[C@@H](CCCCN)C(=O)O)C(C)C; test: as §2; method in brief: as §3

Molecule	inhibition [1] [%]	IC50 [3] [µM]	also measured
CCCc1cc(=O)oc2cc3c(c(O)c12)C(=O)CC(C)O3 (stereo not drawn)	> 40	–	IC50 [2]: 38.7 µM
CCCCCCCn1c(-c2ccc(O)c(O)c2)nc2cc3[nH]c(=O)c(C(C)C)nc3cc21	–	72	–
CCCc1c(Cl)c(=O)oc2cc(O)cc(O)c12	> 40	–	–
O=C(c1ccc(-c2ccc(C(=O)C(O)O)cc2)cc1)C(O)O	> 40	–	IC50 [2]: 43.2 µM
CCc1cc(=O)oc2cc3c(c(O)c12)C(=O)CC(C)O3 (stereo not drawn)	> 40	–	–
CC(C)c1nc2cc3c(cc2[nH]c1=O)nc(-c1ccc(C(=O)O)cc1)n3CCCc1ccccc1	–	38	–
O=C(c1ccc(-c2ccc(C(=O)C(O)S(=O)(=O)O)cc2)cc1)C(O)S(=O)(=O)O (stereo not drawn)	–	19.1	IC50 [2]: 24.8 µM; IC50 [4]: 14.4 µM
Cc1c(Cc2ccccc2)c(=O)oc2cc(O)cc(O)c12	> 40	–	–
C=CC(=O)Oc1cc(O)c2c(CCC)cc(=O)oc2c1	> 40	–	–
O=c1oc2cc(O)cc(O)c2c2c1CCCC2	> 40	–	–
CC(C)C[C@H](CC(=O)N[C@H](CCC(N)=O)C(=O)O)NC(=O)c1cc(Cl)ccc1N	> 40	–	–
CC(=O)Nc1ccc(-c2nc3cc4[nH]c(=O)c(C)nc4cc3n2CCCc2ccccc2)cc1	–	98	–
B1	–	–	Km [5]: 50.5 µM; Km [6]: 25.2 µM
